≈ marks a conversion by molar mass, not a printed value. Calls of active or inactive are those of the source. No cut-off for these calls is given here.
Key:
Escherichia coli [1] = experiment: Antibacterial activity against Escherichia coli at 20 umol/ml after 24 hrs by Kirby-Bauer's disk diffusion assay; assay type: functional
Procedure, shortened: (§1)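 Kirby-Bauer disc diffusion. Compounds were dissolved in acetone and serially diluted. Sterile 6 mm discs were soaked in the solutions and dried. 1 ml of bacterial broth culture was spread on Mueller-Hinton agar plates and the discs were placed aseptically. Plates were incubated upright at 37 °C for 24 h and the inhibition zone was measured with a scale.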

Candida albicans [2] = experiment: Antifungal activity against Candida albicans at 20 umol/ml after 48 hrs; assay type: functional
Procedure, shortened: (§2)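 Clinical fungal isolates were subcultured on Sabouraud dextrose agar. For the inoculum, cultures were grown on Sabouraud dextrose agar for 48 h at 37 °C. Conidia were dislodged into sterile saline, the suspension was brought to 5 ml, and the microconidia were counted. This suspension was swabbed over Sabouraud dextrose agar plates poured 5 mm deep, and excess was decanted. Sterile 6 mm discs were charged with compound.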

Klebsiella aerogenes [3] = experiment: Antibacterial activity against Klebsiella aerogenes after 18 hrs by broth microdilution susceptibility test; assay type: functional
Procedure, shortened: (§3)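 Broth microdilution in Mueller-Hinton broth at pH 7.4. Inoculum came from a broth culture grown 4–6 h to log phase. Compound dilutions were […]. Tubes were shaken and incubated at 37 °C for 18 h, then read for turbidity. MIC is the lowest concentration with no turbidity. Each test was run in triplicate and MICs come from at least two repetitions.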

Escherichia coli [4] = experiment: Antibacterial activity against Escherichia coli after 18 hrs by broth microdilution susceptibility test; assay type: functional; procedure, shortened: as §3
Micrococcus [5] = experiment: Antibacterial activity against Micrococcus after 18 hrs by broth microdilution susceptibility test; assay type: functional; procedure, shortened: as §3
[6] = tested on: Staphylococcus saprophyticus; experiment: Antibacterial activity against Staphylococcus saprophyticus after 18 hrs by broth microdilution susceptibility test; assay type: functional; procedure, shortened: as §3
Micrococcus [7] = experiment: Antibacterial activity against Micrococcus at 20 umol/ml after 24 hrs by Kirby-Bauer's disk diffusion assay; assay type: functional; procedure, shortened: as §1
Enterobacter cloacae [8] = experiment: Antibacterial activity against Enterobacter cloacae at 5 umol/ml after 24 hrs by Kirby-Bauer's disk diffusion assay; assay type: functional; procedure, shortened: as §1
[9] = tested on: Staphylococcus saprophyticus; experiment: Antibacterial activity against Staphylococcus saprophyticus at 20 umol/ml after 24 hrs by Kirby-Bauer's disk diffusion assay; assay type: functional; procedure, shortened: as §1
Micrococcus [10] = experiment: Antibacterial activity against Micrococcus at 10 umol/ml after 24 hrs by Kirby-Bauer's disk diffusion assay; assay type: functional; procedure, shortened: as §1
Enterobacter cloacae [11] = experiment: Antibacterial activity against Enterobacter cloacae after 18 hrs by broth microdilution susceptibility test; assay type: functional; procedure, shortened: as §3
Klebsiella aerogenes [12] = experiment: Antibacterial activity against Klebsiella aerogenes at 20 umol/ml after 24 hrs by Kirby-Bauer's disk diffusion assay; assay type: functional; procedure, shortened: as §1
Enterobacter cloacae [13] = experiment: Antibacterial activity against Enterobacter cloacae at 20 umol/ml after 24 hrs by Kirby-Bauer's disk diffusion assay; assay type: functional; procedure, shortened: as §1
Enterobacter cloacae [14] = experiment: Antibacterial activity against Enterobacter cloacae at 10 umol/ml after 24 hrs by Kirby-Bauer's disk diffusion assay; assay type: functional; procedure, shortened: as §1
KB = experiment: Antiproliferative activity against human KB cells after 48 hrs by MTT assay; assay type: functional, cell-based
Procedure, shortened: (§4)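 KB and HeLa cells were grown in DMEM with 10% heat-inactivated fetal calf serum and penicillin-streptomycin at 37 °C, 5% CO2. Cells were seeded at 5×10³ per well. After 16 h the medium was replaced with medium containing compound diluted from stock. MTT (from a 5 mg/ml 10× stock) was added for 4 h at 37 °C. Crystals were dissolved in DMSO and OD read at 570 nm, 48 h after treatment.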

HeLa = experiment: Antiproliferative activity against human HeLa cells after 48 hrs by MTT assay; assay type: functional, cell-based; procedure, shortened: as §4
Penicillium chrysogenum [15] = experiment: Antifungal activity against Penicillium notatum at 20 umol/ml after 48 hrs; assay type: functional; procedure, shortened: as §2
Micrococcus [16] = experiment: Antibacterial activity against Micrococcus at 5 umol/ml after 24 hrs by Kirby-Bauer's disk diffusion assay; assay type: functional; procedure, shortened: as §1
Escherichia coli [17] = experiment: Antibacterial activity against Escherichia coli at 10 umol/ml after 24 hrs by Kirby-Bauer's disk diffusion assay; assay type: functional; procedure, shortened: as §1
Candida albicans [18] = experiment: Antifungal activity against Candida albicans at 10 umol/ml after 48 hrs; assay type: functional; procedure, shortened: as §2
Aspergillus fumigatus [19] = experiment: Antifungal activity against Aspergillus fumigatus at 20 umol/ml after 48 hrs; assay type: functional; procedure, shortened: as §2
Penicillium chrysogenum [20] = experiment: Antifungal activity against Penicillium notatum at 10 umol/ml after 48 hrs; assay type: functional; procedure, shortened: as §2
Candida parapsilosis = experiment: Antifungal activity against Candida parapsilosis at 20 umol/ml after 48 hrs; assay type: functional
Procedure, shortened: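 Clinical isolates from diagnosed patients, subcultured on Sabouraud dextrose agar slants at 30 °C for 10–12 days. Inoculum from 48 h SDA cultures at 37 °C, dislodged into sterile saline and brought to 5 ml. Suspension swab-spread on SDA plates poured 5 mm deep, excess decanted. Sterile 6 mm discs charged with compound. Fluconazole reference.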

Aspergillus fumigatus [21] = experiment: Antifungal activity against Aspergillus fumigatus at 10 umol/ml after 48 hrs; assay type: functional; procedure, shortened: as §2
[22] = tested on: Staphylococcus saprophyticus; experiment: Antibacterial activity against Staphylococcus saprophyticus at 5 umol/ml after 24 hrs by Kirby-Bauer's disk diffusion assay; assay type: functional; procedure, shortened: as §1
[23] = tested on: Staphylococcus saprophyticus; experiment: Antibacterial activity against Staphylococcus saprophyticus at 10 umol/ml after 24 hrs by Kirby-Bauer's disk diffusion assay; assay type: functional; procedure, shortened: as §1

SMILES | inhibition zone (IZ) (Escherichia coli [1]) [mm] | inhibition zone (IZ) (Candida albicans [2]) [mm] | Activity (Klebsiella aerogenes [3]) | MIC (Escherichia coli [4]) [mM] | MIC (Micrococcus [5]) [mM] | MIC [6] [mM] | inhibition zone (IZ) (Micrococcus [7]) [mm] | inhibition zone (IZ) [9] [mm] | inhibition zone (IZ) (Micrococcus [10]) [mm] | MIC (Klebsiella aerogenes [3]) [mM] | MIC (Enterobacter cloacae [11]) [mM] | inhibition zone (IZ) (Klebsiella aerogenes [12]) [mm] | inhibition zone (IZ) (Enterobacter cloacae [13]) [mm] | Activity [6] | Activity (Enterobacter cloacae [11]) | Activity (Escherichia coli [4]) | other results
COc1cc(/C=C/C(=O)CC(=O)/C=C/c2ccc(O)c(OC)c2)ccc1O [CURCUMIN] | 10 | 15 | inactive | 20 (≈ 7370 µg/mL) | – | – | – | – | – | – | – | – | – | – | – | – | –
COc1cc(/C=C/C(=O)CC(=O)/C=C/c2ccc(OC(=O)/C=C/C=C/c3ccc(O)c(O)c3)c(OC)c2)ccc1OC(=O)/C=C/C=C/c1ccc(O)c(O)c1 | 16 | 16 | – | 10 (≈ 7450 µg/mL) | 10 (≈ 7450 µg/mL) | 20 (≈ 14900 µg/mL) | 16 | 10 | 12 | 20 (≈ 14900 µg/mL) | 5 (≈ 3720 µg/mL) | 11 | 18 | – | – | – | inhibition zone (IZ) (Enterobacter cloacae [8]): 12 mm; inhibition zone (IZ) (Enterobacter cloacae [14]): 14 mm
COc1cc(/C=C/C(=O)CC(=O)/C=C/c2ccc(OC(=O)[C@@H](N)CCC(=O)O)c(OC)c2)ccc1OC(=O)[C@@H](N)CCC(=O)O | – | – | – | – | 5 (≈ 3130 µg/mL) | – | 18 | – | 16 | 20 (≈ 12500 µg/mL) | – | 9 | – | inactive | inactive | inactive | Activity (KB): Active; Activity (HeLa): Active
COc1cc(/C=C/C(=O)CC(=O)/C=C/c2ccc(OC(=O)[C@@H](N)C(C)C)c(OC)c2)ccc1O [MONOVALINOYL CURCUMIN] | 13 | – | – | 10 (≈ 4680 µg/mL) | 2.5 (≈ 1170 µg/mL) | – | 26 | – | 20 | 5 (≈ 2340 µg/mL) | 2.5 (≈ 1170 µg/mL) | 18 | 25 | inactive | – | – | inhibition zone (IZ) (Penicillium chrysogenum [15]): 12 mm; inhibition zone (IZ) (Micrococcus [16]): 19 mm; inhibition zone (IZ) (Escherichia coli [17]): 11 mm
COc1cc(/C=C/C(=O)CC(=O)/C=C/c2ccc(OC(=O)CN)c(OC)c2)ccc1O [MONOGLYCINOYL CURCUMIN] | 12 | 20 | – | 20 (≈ 8510 µg/mL) | – | – | – | – | – | 5 (≈ 2130 µg/mL) | – | 18 | – | inactive | inactive | – | inhibition zone (IZ) (Candida albicans [18]): 18 mm; inhibition zone (IZ) (Aspergillus fumigatus [19]): 25 mm; Activity (Micrococcus [5]): inactive; inhibition zone (IZ) (Penicillium chrysogenum [20]): 16 mm; inhibition zone (IZ) (Penicillium chrysogenum [15]): 20 mm; inhibition zone (IZ) (Candida parapsilosis): 14 mm; inhibition zone (IZ) (Aspergillus fumigatus [21]): 20 mm
OC(Cn1cncn1)(Cn1cncn1)c1ccc(F)cc1F [FLUCONAZOLE] | – | 29 | – | – | – | – | – | – | – | – | – | – | – | – | – | – | inhibition zone (IZ) (Candida parapsilosis): 20 mm
O=C(O)/C=C/C=C/c1ccc(O)c(O)c1 [DEMETHYLENATED PIPERIC ACID] | – | 16 | inactive | – | 10 (≈ 2060 µg/mL) | 20 (≈ 4120 µg/mL) | 15 | 10 | – | – | 10 (≈ 2060 µg/mL) | – | 18 | – | – | inactive | –
COc1cc(/C=C/C(=O)CC(=O)/C=C/c2ccc(OC(=O)CN)c(OC)c2)ccc1OC(=O)CN | – | – | inactive | 20 (≈ 9650 µg/mL) | 10 (≈ 4820 µg/mL) | – | 15 | 14 | 13 | – | – | – | 12 | inactive | inactive | – | inhibition zone (IZ) [22]: 10 mm; inhibition zone (IZ) [23]: 12 mm; inhibition zone (IZ) (Micrococcus [16]): 10 mm
COc1cc(/C=C/C(=O)CC(=O)/C=C/c2ccc(OC(=O)[C@@H](N)C(C)C)c(OC)c2)ccc1OC(=O)[C@@H](N)C(C)C | 20 | – | inactive | 5 (≈ 2830 µg/mL) | 10 (≈ 5670 µg/mL) | 10 (≈ 5670 µg/mL) | 16 | 14 | 13 | – | 5 (≈ 2830 µg/mL) | – | 20 | – | – | – | inhibition zone (IZ) [23]: 12 mm
O=C(O)/C=C/C=C/c1ccc2c(c1)OCO2 [PIPERIC ACID] | – | – | – | – | – | – | – | – | – | 20 (≈ 4360 µg/mL) | – | 8 | – | inactive | – | inactive | –

Reference: ChEMBL document CHEMBL1156710, “Design, synthesis and characterization of some bioactive conjugates of curcumin with glycine, glutamic acid, valine and demethylenated piperic acid and study of their antimicrobial and antiproliferative properties” (2008)
